Data: the RNAGym collection of RNA variant scans (doi:10.1126/science.aae0568)
This sample holds only a part of the variants without activity.

B1: tRNA (parent)
chain: GUUCCGUUGGCGUAAUGGUAACGCGUCUCCCUCCUAAGGAGAAGACUGCGGGUUCGAGUCCCGUACGGAACG

Variants of: B1
Experiment: yeast fitness relative to wild type (ratio to wild type); higher = fitter; tRNA-Arg(CCU), competitive growth, 37 C, YPD
Procedure, shortened: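 Genotype frequency changes were the basis for Darwinian fitness relative to wild type. The frequencies came from 100-nucleotide paired-end sequencing of gene amplicons from the start population and each end population of pooled yeast strains with tRNA-Arg(CCU) gene variants at the native locus. Competition ran in YPD at 37°C for 24 hours in six replicates, genotypes needed ≥ 100 starting reads, and estimates < 0.5 were set to 0.5.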

Variant | yeast fitness
C4A G25A C29A A37G G50C C60G G63A | ≤ 0.5
C4A G25C C34U A57C | ≤ 0.5
C4A G17A G41A A69U | ≤ 0.5
C4G A15C U26G G41C U47C G68C | ≤ 0.5
C4A U26A U32G A65G | 0.793
C4A G39A G63C | ≤ 0.5
C4A G38A G51A | 0.54
C4A G18C C46G | 0.503
C4G A20G C30G G58A | ≤ 0.5
C4A C30G G41C G68A | ≤ 0.5
C4A C24G G25C A45G C60A | ≤ 0.5
C4A G18C C31U A57G U64C | ≤ 0.5
C4A G17A C60G | 0.697
C4A C31A C33G U47A A65C | 0.627
C4A C30A A37C | ≤ 0.5
C4G A14C C24U C49U | ≤ 0.5
C4A G17A | 0.718
C4A G18A C34G C66U | ≤ 0.5
C4A C31G A40C | ≤ 0.5
C4A C31G A40U | 0.62
C4A C24G G44C G68U | 0.562

Variant | yeast fitness
C4A C27U C66U | 0.66
C4A G12A C31U U59A G63A | ≤ 0.5
C4A U26C | 0.972
C4A C24U A65C | 0.65
C4A G10A | 0.819
C4G A15U | 0.824
C4G A15C | 0.719
C4A G9A U16A C30U A40G C46U | ≤ 0.5
C4A C22G C29U | 0.556
C4A C29G C33G A43U | ≤ 0.5
C4A C24U C29U | ≤ 0.5
C4A G18A C27U U28G C33G A36G | ≤ 0.5
C4A C29G C34G | 0.782
C4A U7G G12C C60U C62G | ≤ 0.5
C4A G9C C30A G39A | 0.51
C4G A20U C31G C62A | ≤ 0.5
C4A U26G U53G | ≤ 0.5
C4G A14C G51C | ≤ 0.5
C4A U32C A42C | 0.578
C4A G23C A40C C55A | 0.63
C4G A14U U59G | ≤ 0.5

Variant | yeast fitness
C4A C31A G56A | 0.649
C4A C46G | 0.847
C4A G18C C49A G52C | ≤ 0.5
C4A G9C C11G G44A C60U G67C | ≤ 0.5
C4A G67C | 0.69
C4A G12C U13G C30U A65U | ≤ 0.5
C4A U13C C31G G44C G52A G58A | ≤ 0.5
C4A G10C C11U G41A A45C A65U | ≤ 0.5
C4A G6A A21C C24U | 0.562
C4A C22U C30A | 0.504
C4A G6C U8A A20C A21U C33U C46U A57G | ≤ 0.5
C4G A20C A40G G52C | 0.6
C4A C66U | 0.862
C4A C24G U28A U35C C49U | 0.542
C4A U8C | 0.887
C4A U8A | 0.694
C4A G10A A14G C31A | ≤ 0.5
C4A C33G A57G | 0.576
C4A C31A U35C A45U | ≤ 0.5
C4A U28C U47C | ≤ 0.5
C4A G39C C49A | ≤ 0.5

Variant | yeast fitness
C4A U7A C31A U54A | ≤ 0.5
C4A C27U C60G | ≤ 0.5
C4A U16A | 0.823
C4A U16C | 0.702
C4A G17C A20C A21U C27U C33G G63A G67A | ≤ 0.5
C4A G17C G23C | ≤ 0.5
C4A C11U C29G U32A G52A | 0.596
C4A U7C C24G C61A C66U | ≤ 0.5
C4A G25A | 1.03
C4G A20C C31U | 0.536
C4G A14U C24U C49G G63A | ≤ 0.5
C4A C33A C60A U64C | ≤ 0.5
C4A C24G G63A C66A | ≤ 0.5
C4A U7C A21C C22U G50C A70U | ≤ 0.5
C4A U7A U35C | ≤ 0.5
C4A C31U C46A | 0.726
C4A G12C U13G C30U | 0.55
C4A U7A A14G G17C | ≤ 0.5
C4A G6A A14G C60U | ≤ 0.5
C4G A14U C31U G44A C46U C49U | ≤ 0.5
C4A G12A A45U | 0.546
